According to ChEMBL document CHEMBL1149634, “1-Acylthiosemicarbazides, 1,2,4-triazole-5(4H)-thiones, 1,3,4-thiadiazoles and hydrazones containing 5-methyl-2-benzoxazolinones: synthesis, analgesic-anti-inflammatory and antimicrobial activities” (2007):
Converted amounts (≈) assume the structure as drawn.

Tests used:
[1] = system: Staphylococcus aureus; experiment: Antibacterial activity against Staphylococcus aureus ATCC 29213 after 24 hrs by broth microdilution test; type: functional; settings: ATCC 29213, 24 h
Procedure, shortened: (§1)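 NCCLS broth microdilution in Mueller-Hinton broth with an inoculum of 5 × 10^5 cfu/mL. Compounds were dissolved in DMSO, diluted in sterile water, and tested as twofold dilutions from 512 to 0.5 µg/mL. Plates were incubated at 35 °C for 24 h. MIC is the lowest concentration preventing visible growth.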

[2] = system: Mus musculus; experiment: Analgesic activity in mouse assessed as inhibition of hind paw lick at 100 mg/kg, ip by hot plate test; type: functional; settings: route intraperitoneal
[3] = system: Mus musculus; experiment: Analgesic activity in mouse assessed as inhibition of acetic acid induced-abdominal writhing at 100 mg/kg, ip by Koster test; type: functional; settings: Abdomen, route intraperitoneal
[4] = system: Mus musculus; experiment: Antiinflammatory activity against carrageenan-induced hind paw oedema in mouse assessed as inhibition of swelling thickness at 100 mg/kg, po after 90 mins; type: functional; settings: 1.5 h
Procedure, shortened: (§2)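 Fasted mice (n = 5–6) were dosed orally with the sample in 0.5% CMC/water. One hour later, carrageenan (0.5 mg/25 µl in 154 mM saline) was injected subplantar into the right hind paw. The right-minus-left footpad thickness difference was measured with dial gauge callipers every 90 min over 6 h. Inhibition % is calculated versus vehicle control; mean ± SEM, Student's t test.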

[5] = system: Mus musculus; experiment: Antiinflammatory activity against carrageenan-induced hind paw oedema in mouse assessed as swelling thickness at 50 mg/kg, po after 90 mins; type: functional; procedure, shortened: as §2
[6] = system: Mus musculus; experiment: Antiinflammatory activity against carrageenan-induced hind paw oedema in mouse assessed as inhibition of swelling thickness at 200 mg/kg, po after 90 mins; type: functional; settings: 1.5 h; procedure, shortened: as §2
[7] = system: Mus musculus; experiment: Antiinflammatory activity against carrageenan-induced hind paw oedema in mouse assessed as inhibition of swelling thickness at 100 mg/kg, po after 180 mins; type: functional; settings: 3 h; procedure, shortened: as §2
[8] = system: Mus musculus; experiment: Antiinflammatory activity against carrageenan-induced hind paw oedema in mouse assessed as swelling thickness at 50 mg/kg, po after 180 mins; type: functional; procedure, shortened: as §2
[9] = system: Mus musculus; experiment: Antiinflammatory activity against carrageenan-induced hind paw oedema in mouse assessed as inhibition of swelling thickness at 200 mg/kg, po after 180 mins; type: functional; settings: 3 h; procedure, shortened: as §2
[10] = system: Mus musculus; experiment: Antiinflammatory activity against carrageenan-induced hind paw oedema in mouse assessed as inhibition of swelling thickness at 100 mg/kg, po after 270 mins; type: functional; settings: 4.5 h; procedure, shortened: as §2
[11] = system: Mus musculus; experiment: Antiinflammatory activity against carrageenan-induced hind paw oedema in mouse assessed as swelling thickness at 50 mg/kg, po after 270 mins; type: functional; procedure, shortened: as §2
[12] = system: Mus musculus; experiment: Antiinflammatory activity against carrageenan-induced hind paw oedema in mouse assessed as inhibition of swelling thickness at 200 mg/kg, po after 270 mins; type: functional; settings: 4.5 h; procedure, shortened: as §2
[13] = system: Mus musculus; experiment: Antiinflammatory activity against carrageenan-induced hind paw oedema in mouse assessed as swelling thickness at 50 mg/kg, po after 360 mins; type: functional; procedure, shortened: as §2
[14] = system: Mus musculus; experiment: Antiinflammatory activity against carrageenan-induced hind paw oedema in mouse assessed as inhibition of swelling thickness at 200 mg/kg, po after 360 mins; type: functional; settings: 6 h; procedure, shortened: as §2
[15] = system: Enterococcus faecalis; experiment: Antibacterial activity against Enterococcus faecalis ATCC 29212 after 24 hrs by broth microdilution test; type: functional; settings: ATCC 29212, 24 h; procedure, shortened: as §1
[16] = system: Escherichia coli; experiment: Antibacterial activity against Escherichia coli ATCC 25922 after 24 hrs by broth microdilution test; type: functional; settings: ATCC 25922, 24 h; procedure, shortened: as §1
[17] = system: Pseudomonas aeruginosa; experiment: Antibacterial activity against Pseudomonas aeruginosa ATCC 27853 after 24 hrs by broth microdilution test; type: functional; settings: ATCC 27853, 24 h; procedure, shortened: as §1
[18] = system: Candida albicans; experiment: Antifungal activity against Candida albicans ATCC 90028 after 48 hrs by broth microdilution test; type: functional; settings: ATCC 90028, 48 h
Procedure, shortened: (§3)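 Yeasts tested by NCCLS M27-A broth microdilution in RPMI 1640 (with L-glutamine, without sodium bicarbonate) with an inoculum of 0.5–2.5 × 10^3 cfu/mL. Compounds were prepared from DMSO solution diluted in water as twofold dilutions from 512 to 0.5 µg/mL. Plates were incubated at 35 °C for 48 h. MIC is the lowest concentration giving no visible growth.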

[19] = system: Pichia kudriavzevii; experiment: Antifungal activity against Candida krusei ATCC 6258 after 48 hrs by broth microdilution test; type: functional; settings: ATCC 6258, 48 h; procedure, shortened: as §3
[20] = system: Candida parapsilosis; experiment: Antifungal activity against Candida parapsilosis ATCC 22019 after 48 hrs by broth microdilution test; type: functional; settings: Lodderomyces parapsilosis, ATCC 22019, 48 h; procedure, shortened: as §3
[21] = system: Mus musculus; experiment: Antiinflammatory activity against carrageenan-induced hind paw oedema in mouse assessed as swelling thickness at 100 mg/kg, po after 360 mins; type: functional; procedure, shortened: as §2
[22] = system: Mus musculus; experiment: Toxicity in mouse assessed as ulceration effect at 200 mg/kg; type: functional, organism-based; parameters: dose 200 mg/kg
Procedure, shortened: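 Mice given 200 mg/kg orally in the carrageenan oedema study were killed under deep ether anaesthesia 6 h after treatment. Stomachs were opened along the greater curvature and examined under a dissecting microscope for lesions or bleeding. Result is expressed as the ratio of ulcerated animals per group.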

[23] = system: Mus musculus; experiment: Antiinflammatory activity against carrageenan-induced hind paw oedema in mouse assessed as swelling thickness at 100 mg/kg, po after 270 mins; type: functional; procedure, shortened: as §2
[24] = system: Mus musculus; experiment: Antiinflammatory activity against carrageenan-induced hind paw oedema in mouse assessed as inhibition of swelling thickness at 100 mg/kg, po after 360 mins; type: functional; settings: 6 h; procedure, shortened: as §2
[25] = system: Mus musculus; experiment: Antiinflammatory activity against carrageenan-induced hind paw oedema in mouse assessed as swelling thickness at 200 mg/kg, po after 360 mins; type: functional; procedure, shortened: as §2

| SMILES | MIC [1] [µg/mL] | inhibition in vivo at 100 mg/kg [2] [%] | inhibition in vivo at 100 mg/kg [3] [%] | inhibition in vivo at 100 mg/kg [4] [%] | Activity [5] [%] | inhibition in vivo at 200 mg/kg [6] [%] | inhibition in vivo at 100 mg/kg [7] [%] | Activity [8] [%] | inhibition in vivo at 200 mg/kg [9] [%] | inhibition in vivo at 100 mg/kg [10] [%] | Activity [11] [%] | inhibition in vivo at 200 mg/kg [12] [%] | Activity [13] [%] | inhibition in vivo at 200 mg/kg [14] [%] | MIC [15] [µg/mL] | MIC [16] [µg/mL] | MIC [17] [µg/mL] | MIC [18] [µg/mL] | MIC [19] [µg/mL] | MIC [20] [µg/mL] | other results |
| --- | --- | --- | --- | --- | --- | --- | --- | --- | --- | --- | --- | --- | --- | --- | --- | --- | --- | --- | --- | --- | --- |
| CC1(C)S[C@@H]2[C@H](NC(=O)[C@H](N)c3ccccc3)C(=O)N2[C@H]1C(=O)O [AMPICILLIN] | 1 (≈ 2.86 µM) |  |  |  |  |  |  |  |  |  |  |  |  |  |  |  |  |  |  |  |  |
| CCCNC(=S)NNC(=O)Cn1c(=O)oc2ccc(C)cc21 | 256 (≈ 794 µM) | 18.1 | 59.7 | 79.8 | 147.3 | 29.1 | 46.1 | 147.1 | 25.1 | 13 | 188.2 | 11.1 | 176.7 | 6.6 | 512 (≈ 1590 µM) | 256 (≈ 794 µM) | 512 (≈ 1590 µM) | 256 (≈ 794 µM) | 256 (≈ 794 µM) | 256 (≈ 794 µM) | Activity [21]: 80.6% |
| Cc1ccc2oc(=O)n(CC(=O)NNC(=S)Nc3ccccc3)c2c1 | 256 (≈ 718 µM) | 23.9 | 55.6 | 79.8 |  | 40.3 | 31.3 | 140.9 | 53.4 |  | 162.6 | 30.5 | 153.3 | 34.1 | 512 (≈ 1440 µM) | 256 (≈ 718 µM) | 256 (≈ 718 µM) | 256 (≈ 718 µM) | 256 (≈ 718 µM) | 128 (≈ 359 µM) | Activity [22]: Not toxic; Activity [23]: 92%; Activity [21]: 79.2% |
| OC(Cn1cncn1)(Cn1cncn1)c1ccc(F)cc1F [FLUCONAZOLE] |  |  |  |  |  |  |  |  |  |  |  |  |  |  |  |  |  | 1 (≈ 3.27 µM) | 64 (≈ 209 µM) | 8 (≈ 26.1 µM) |  |
| Cc1ccc2oc(=O)n(Cc3n[nH]c(=S)n3C)c2c1 | > 512 | 2.2 | 49.6 | 79.8 | 67.5 | 42 | 11.8 | 85.1 | 38.6 | 14.8 | 120.7 | 15.8 | 97.8 |  | > 512 | 512 (≈ 1850 µM) | 512 (≈ 1850 µM) | 512 (≈ 1850 µM) | 512 (≈ 1850 µM) | 256 (≈ 926 µM) | inhibition in vivo at 100 mg/kg [24]: 27.4%; Activity [22]: Not toxic; Activity [25]: 79.1% |
| Cc1ccc2oc(=O)n(Cc3n[nH]c(=S)n3-c3ccccc3)c2c1 | 256 (≈ 757 µM) | 13 | 49.6 | 79.8 | 122.8 | 53.2 | 63.3 | 115.5 | 47.7 | 31.8 | 157.3 | 16.7 | 147.2 | 5.5 | 256 (≈ 757 µM) | 256 (≈ 757 µM) | 256 (≈ 757 µM) | 128 (≈ 378 µM) | 128 (≈ 378 µM) | 128 (≈ 378 µM) | inhibition in vivo at 100 mg/kg [24]: 27.4%; Activity [22]: Not toxic |
| CNC(=S)NNC(=O)Cn1c(=O)oc2ccc(C)cc21 | 512 (≈ 1740 µM) | 23.9 | 61.7 | 64.7 | 118.2 | 58 | 33.8 | 125.2 |  |  | 187.2 | 35.2 | 188.9 | 27.5 | 256 (≈ 870 µM) | 256 (≈ 870 µM) | 128 (≈ 435 µM) | 128 (≈ 435 µM) | 128 (≈ 435 µM) | 128 (≈ 435 µM) | Activity [22]: Not toxic; Activity [21]: 85.8% |
| CNc1nnc(Cn2c(=O)oc3ccc(C)cc32)s1 | 512 (≈ 1850 µM) | 54.3 | 73.8 | 62.7 | 66 | 63.5 | 21.4 | 101.3 | 46.9 |  | 106.8 | 33.3 | 96 | 14.5 | 512 (≈ 1850 µM) | 512 (≈ 1850 µM) | 512 (≈ 1850 µM) | 256 (≈ 926 µM) | 256 (≈ 926 µM) | 256 (≈ 926 µM) | Activity [23]: 110.4%; Activity [21]: 106.7% |
| Cc1ccc2oc(=O)n(CC(=O)N/N=C/c3ccccc3)c2c1 | 256 (≈ 828 µM) | 23.9 | 62.5 | 79.8 | 98.3 | 63.5 | 30 | 100.1 | 37.8 |  | 108.8 | 27.2 | 115 |  | 512 (≈ 1660 µM) | 256 (≈ 828 µM) | 256 (≈ 828 µM) | 128 (≈ 414 µM) | 128 (≈ 414 µM) | 128 (≈ 414 µM) | Activity [23]: 95.4%; Activity [21]: 84.5% |
| Cc1ccc2oc(=O)n(CC(=O)N/N=C/c3ccc(Cl)cc3)c2c1 | > 512 | 50.7 | 62.5 | 64.7 | 72.5 | 17.1 | 5.1 | 89 | 22.8 | 5.3 | 111.8 | 17.2 | 107 | 7.7 | > 512 | > 512 | > 512 | 128 (≈ 372 µM) | 256 (≈ 745 µM) | 256 (≈ 745 µM) | inhibition in vivo at 100 mg/kg [24]: 4.3% |
| CCNC(=S)NNC(=O)Cn1c(=O)oc2ccc(C)cc21 | 256 (≈ 830 µM) | 18.1 | 44.4 | 57.1 | 116.7 | 19.4 | 36.3 | 21.5 | 54.6 | 35.6 | 139.1 | 27.8 | 127.8 | 47.2 | 512 (≈ 1660 µM) | 256 (≈ 830 µM) | 512 (≈ 1660 µM) | 256 (≈ 830 µM) | 256 (≈ 830 µM) | 256 (≈ 830 µM) | inhibition in vivo at 100 mg/kg [24]: 29.3%; Activity [22]: Not toxic |
| Cc1ccc2oc(=O)n(CC(=O)NN)c2c1 | 256 (≈ 1160 µM) | 42 | 73.8 | 84.8 | 92.1 | 65.1 | 70.5 | 88.7 |  | 39.4 | 108.4 | 54.7 | 101.1 | 51.6 | 512 (≈ 2310 µM) | 256 (≈ 1160 µM) | 256 (≈ 1160 µM) | 128 (≈ 579 µM) | 128 (≈ 579 µM) | 128 (≈ 579 µM) | inhibition in vivo at 100 mg/kg [24]: 27.4% |
